Laboratory results as given in ChEMBL document CHEMBL1147187, “Design and synthesis of new potent dipeptidyl peptidase IV inhibitors with enhanced ex vivo duration” (Bioorg Med Chem, 2007).
Calls of active or inactive are those of the source. The calls are words filed in the database; no cut-off is given here.

Key:
[1] = molecular target: Dipeptidyl peptidase 4 (Rattus norvegicus) (UniProt P14740); assay: Ex vivo inhibition of DPP4 in Sprague-Dawley rat plasma at 1 mg/kg, po after 6 hrs; format: organism-based; parameters: dose 1 mg/kg
Procedure, shortened: (§1)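 Male SD rats, 6–7 weeks old, fasted at least 8 h, given a single oral dose of 1 mg/kg in 0.5% methyl cellulose. Jugular vein blood taken before dosing and serially to 10 h (12 h in the species comparison). Plasma mixed with substrate (50 µL of 60 µM Gly-Pro-AMC). Initial fluorescence rate over 15 min at 37 °C; % inhibition is relative to basal activity.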

[2] = molecular target: Dipeptidyl peptidase 4 (Rattus norvegicus) (UniProt P14740); assay: Ex vivo inhibition of DPP4 in Sprague-Dawley rats plasma at 1 mg/kg, po after 10 hrs; format: organism-based; parameters: dose 1 mg/kg; procedure, shortened: as §1
Rattus norvegicus [3] = assay: Suppression of glucose level in Sprague-Dawley rats at 1 mg/kg, po administered 30 mins prior to glucose by glucose tolerance test after 6 hrs; format: functional, organism-based; parameters: dose 1 mg/kg
Procedure, shortened: (§2)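 Male SD rats (364–473 g), fasted at least 20 h, given vehicle (0.5% methyl cellulose) or 1 mg/kg orally at −0.5 h. Oral glucose 1 g/kg given at 0, 6 and 12 h. Tail-vein blood collected into heparinized tubes from −0.08 h to 14 h. Plasma glucose measured by glucose oxidase–peroxidase dye method.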

[4] = molecular target: Dipeptidyl peptidase 4 (Rattus norvegicus) (UniProt P14740); assay: Ex vivo inhibition of DPP4 in Sprague-Dawley rats plasma at 1 mg/kg, po after 12 hrs; format: organism-based; parameters: dose 1 mg/kg; procedure, shortened: as §1
[5] = Stability in Tris buffer at pH 7.4 after 24 hrs; format: physicochemical; conditions: read-out: Stability
Procedure, shortened: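 Remaining percentage measured after incubation in 100 mM Tris buffer, pH 7.4, at room temperature for 24 h.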

Cynomolgus monkey = assay: animal or person; conditions: Macaca fascicularis, po, 12 h, read-out: Inhibition
Rattus norvegicus [6] = assay: Suppression of glucose level in Sprague-Dawley rats at 1 mg/kg, po administered 30 mins prior to glucose by glucose tolerance test; format: functional, organism-based; parameters: dose 1 mg/kg; procedure, shortened: as §2
Canis familiaris = assay: Ex vivo inhibition of DPP4 in Beagle dog at 1 mg/kg, po after 12 hrs; format: functional; conditions: Canis lupus familiaris
Procedure, shortened: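 Male beagle dogs (11–15 kg) and male cynomolgus monkeys (3.5–6 kg), fasted 8 h, given a single oral dose of 1 mg/kg in 0.5% methyl cellulose. Femoral vein blood taken before dosing and at 12 h. Plasma DPP-IV activity measured as the initial rate of Gly-Pro-AMC cleavage (fluorescence, ex 355/em 460 nm, 37 °C); % inhibition is relative to basal activity.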

Rattus norvegicus [7] = assay: Suppression of glucose level in Sprague-Dawley rats at 1 mg/kg, po administered 30 mins prior to glucose by glucose tolerance test after 12 hrs; format: functional, organism-based; parameters: dose 1 mg/kg; procedure, shortened: as §2

Sequence of Dipeptidyl peptidase 4 (Rattus norvegicus) (P14740 whole entry, looked up): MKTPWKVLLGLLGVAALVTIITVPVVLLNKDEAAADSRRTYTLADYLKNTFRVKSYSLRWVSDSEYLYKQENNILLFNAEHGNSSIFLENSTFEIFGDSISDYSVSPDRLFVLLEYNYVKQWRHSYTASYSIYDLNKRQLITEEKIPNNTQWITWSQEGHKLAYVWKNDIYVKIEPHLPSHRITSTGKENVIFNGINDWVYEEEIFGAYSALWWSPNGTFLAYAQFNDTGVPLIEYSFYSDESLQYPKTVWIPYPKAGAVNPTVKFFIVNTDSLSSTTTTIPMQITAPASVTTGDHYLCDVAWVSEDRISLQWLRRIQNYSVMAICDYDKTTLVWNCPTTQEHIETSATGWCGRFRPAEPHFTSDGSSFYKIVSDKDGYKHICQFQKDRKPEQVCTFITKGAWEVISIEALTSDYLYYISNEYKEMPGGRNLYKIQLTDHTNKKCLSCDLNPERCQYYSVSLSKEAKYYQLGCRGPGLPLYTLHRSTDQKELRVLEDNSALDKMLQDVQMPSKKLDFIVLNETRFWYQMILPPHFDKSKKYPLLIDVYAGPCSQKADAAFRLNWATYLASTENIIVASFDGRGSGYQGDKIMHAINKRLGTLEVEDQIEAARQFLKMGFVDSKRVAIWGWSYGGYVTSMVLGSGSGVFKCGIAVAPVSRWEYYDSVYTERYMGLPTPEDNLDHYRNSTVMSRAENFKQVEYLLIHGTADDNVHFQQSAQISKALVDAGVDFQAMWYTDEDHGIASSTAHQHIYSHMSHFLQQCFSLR

## N#C[C@@H]1CCCN1C(=O)[C@@H]1C[C@H](C(=O)N2CCSCC2)CN1
[1]
  inhibition: 72%
[2]
  inhibition: 19%

## C=CC[C@@H]1CN[C@H](C(=O)N2CCC[C@H]2C#N)C1
[1]
  inhibition: 38%

## N#C[C@@H]1CCCN1C(=O)[C@@H]1CCCN1
[1]
  inhibition: 20%

## CCC[C@@H]1CN[C@H](C(=O)N2CCC[C@H]2C#N)C1
[1]
  inhibition: 50%

## C[C@@H]1N[C@H](C(=O)N2CCC[C@H]2C#N)C[C@@H]1C(=O)N(C)C
Rattus norvegicus [3]
  Activity: Active
[4]
  inhibition: 81%
[5]
  remaining at 24 h: 92%
Cynomolgus monkey
  inhibition in vivo at 1 mg/kg: 93%
Rattus norvegicus [6]
  Activity: Active
Canis familiaris
  inhibition in vivo at 1 mg/kg: 98%
[1]
  inhibition: 95%
Rattus norvegicus [7]
  Activity: Active
[2]
  inhibition: 84%

## CCN(C)C(=O)[C@@H]1CN[C@H](C(=O)N2CCC[C@H]2C#N)C1
[1]
  inhibition: 71%
[2]
  inhibition: 34%

## CCNC(=O)[C@@H]1CN[C@H](C(=O)N2CCC[C@H]2C#N)C1
[1]
  inhibition: 60%
[2]
  inhibition: 19%

## CCCNC(=O)[C@@H]1CN[C@H](C(=O)N2CCC[C@H]2C#N)C1
[1]
  inhibition: 59%
[2]
  inhibition: 21%

## N#C[C@@H]1CCCN1C(=O)[C@@H]1C[C@H](C(=O)N2CCCCCCC2)CN1
[1]
  inhibition: 63%

## N#C[C@@H]1CCCN1C(=O)[C@@H]1C[C@H](CO)CN1
[1]
  inhibition: 64%

## N#C[C@@H]1CCCN1C(=O)[C@@H]1C[C@H](C(=O)N2CCCC2)CN1
[1]
  inhibition: 85%
[2]
  inhibition: 40%

## N#C[C@@H]1CCCN1C(=O)[C@@H]1C[C@H](C(N)=O)CN1
[1]
  inhibition: 47%
[2]
  inhibition: 20%

## CCN(C)C(=O)[C@H]1C[C@@H](C(=O)N2CCC[C@H]2C#N)N[C@H]1C
[4]
  inhibition: 74%
Cynomolgus monkey
  inhibition in vivo at 1 mg/kg: 95%
Canis familiaris
  inhibition in vivo at 1 mg/kg: 89%
[1]
  inhibition: 92%
[2]
  inhibition: 79%

## N#C[C@@H]1CCCN1C(=O)[C@@H]1C[C@H](C(=O)N2CCC2)CN1
[1]
  inhibition: 77%
[2]
  inhibition: 46%

## CN(C)C(=O)CC[C@@H]1CN[C@H](C(=O)N2CCC[C@H]2C#N)C1
[1]
  inhibition: 58%

## CCN(CC)C(=O)[C@@H]1CN[C@H](C(=O)N2CCC[C@H]2C#N)C1
[1]
  inhibition: 43%

## CN(C)C(=O)[C@@H]1CN[C@H](C(=O)N2CCC[C@H]2C#N)C1
[4]
  inhibition: 24%
[5]
  remaining at 24 h: 52%
Cynomolgus monkey
  inhibition in vivo at 1 mg/kg: 44%
Canis familiaris
  inhibition in vivo at 1 mg/kg: 45%
[1]
  inhibition: 76%
[2]
  inhibition: 52%

## N#C[C@@H]1CCCN1C(=O)[C@@H]1C[C@H](C(=O)N2CCOCC2)CN1
[1]
  inhibition: 73%
[2]
  inhibition: 44%

## C[C@@H]1N[C@H](C(=O)N2CCC[C@H]2C#N)C[C@@H]1C(=O)N1CCOCC1
Cynomolgus monkey
  inhibition in vivo at 1 mg/kg: 90%
Canis familiaris
  inhibition in vivo at 1 mg/kg: 98%
[1]
  inhibition: 94%
[2]
  inhibition: 85%

## C[C@@H]1N[C@H](C(=O)N2CCC[C@H]2C#N)C[C@@H]1C(=O)N1CCCC1
[4]
  inhibition: 82%
Cynomolgus monkey
  inhibition in vivo at 1 mg/kg: 95%
Canis familiaris
  inhibition in vivo at 1 mg/kg: 95%
[1]
  inhibition: 94%
[2]
  inhibition: 88%

## N#C[C@@H]1CCCN1C(=O)[C@@H]1C[C@H](CC(=O)O)CN1
[1]
  inhibition: 58%

## N#C[C@@H]1CCCN1C(=O)[C@@H]1C[C@H](CCO)CN1
[1]
  inhibition: 64%

## C[C@@H]1N[C@H](C(=O)N2CCC[C@H]2C#N)C[C@@H]1C(=O)N1Cc2ccccc2C1
[4]
  inhibition: 71%
Canis familiaris
  inhibition in vivo at 1 mg/kg: 16%
[1]
  inhibition: 86%
[2]
  inhibition: 77%

## C[C@@H]1N[C@H](C(=O)N2CCC[C@H]2C#N)C[C@@H]1C(=O)N1CCC1
[1]
  inhibition: 94%
[2]
  inhibition: 88%

## N#C[C@@H]1CCCN1C(=O)[C@@H]1C[C@H](C(=O)N2CCCCC2)CN1
[1]
  inhibition: 84%
[2]
  inhibition: 50%

## N#C[C@@H]1CCCN1C(=O)[C@@H]1C[C@H](C(=O)N2CCCCCC2)CN1
[1]
  inhibition: 68%

## CN(C)C(=O)C[C@@H]1CN[C@H](C(=O)N2CCC[C@H]2C#N)C1
[1]
  inhibition: 66%

## CNC(=O)[C@@H]1CN[C@H](C(=O)N2CCC[C@H]2C#N)C1
[1]
  inhibition: 75%
[2]
  inhibition: 28%

## C[C@@H]1N[C@H](C(=O)N2CCC[C@H]2C#N)C[C@@H]1C(=O)N1CCSCC1
[1]
  inhibition: 92%
[2]
  inhibition: 85%

## C[C@@H]1N[C@H](C(=O)N2CCC[C@H]2C#N)C[C@@H]1C(=O)N1CCCCC1
[1]
  inhibition: 91%
[2]
  inhibition: 81%
